Assays:
[1] = AUC (0 to 6 hrs) in castrated pig plasma withdrawn from hepatic vein at 0.2 mg/kg, iv by UPLC-tandem mass spectrometry; format: ADME, organism-based, Sus scrofa; parameters: time < 6 hr, dose 0.2 mg/kg, route intravenous; details: male
Summary of the method: (§1)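 Where ketoconazole was co-dosed, it was given at 10 mg/kg at the same jejunal site 20 min before. Plasma protein-precipitated with acetonitrile and analysed by UPLC-MS/MS (finasteride-d9). AUC0-6h, Cmax and t1/2 (ln2/λz) were derived by non- or compartmental analysis.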

[2] = Apparent half-life of the terminal disposition phase in castrated pig plasma withdrawn from portal vein at 0.2 mg/kg, iv by UPLC-tandem mass spectrometry; format: ADME, organism-based, Sus scrofa; parameters: dose 0.2 mg/kg, route intravenous; details: male, read-out: t1/2 lambda z (converted); summary of the method: as §1
[3] = Apparent half-life of the terminal disposition phase in castrated pig plasma withdrawn from hepatic vein at 0.2 mg/kg, iv by UPLC-tandem mass spectrometry; format: ADME, organism-based, Sus scrofa; parameters: dose 0.2 mg/kg, route intravenous; details: male, read-out: t1/2 lambda z (converted); summary of the method: as §1
[4] = Apparent half-life of the terminal disposition phase in castrated pig plasma withdrawn from femoral vein at 0.2 mg/kg, iv by UPLC-tandem mass spectrometry; format: ADME, organism-based, Sus scrofa; parameters: dose 0.2 mg/kg, route intravenous; details: male, read-out: t1/2 lambda z (converted); summary of the method: as §1
[5] = test system: Sus scrofa; experiment: Hepatic clearance in castrated pig at 0.8 mg/kg administered as intrajejunal dose 20 mins after ketoconazole administration by UPLC-tandem mass spectrometry; format: ADME, organism-based, Liver; parameters: dose 0.8 mg/kg; details: in vivo, other
Summary of the method: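 Portal and hepatic vein plasma measured 0-6 h by UPLC-MS/MS. Extraction ratio derived from portal versus hepatic concentrations or AUCs; CLH then obtained as EH × liver blood flow 52 ml/min/kg × measured blood/plasma ratio.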

[6] = Biliary excretion in castrated pig assessed as fraction of the dose excreted at 0.8 mg/kg administered as intrajejunal dose measured during 6 hrs sampling by UPLC-tandem mass spectrometry; format: ADME, organism-based, Sus scrofa; parameters: dose 0.8 mg/kg; details: male, bile, read-out: Drug excretion
[7] = Biliary excretion in castrated pig assessed as fraction of the dose excreted at 0.2 mg/kg, iv measured during 6 hrs sampling by UPLC-tandem mass spectrometry; format: ADME, organism-based, Sus scrofa; parameters: dose 0.2 mg/kg, route intravenous; details: male, bile, read-out: Drug excretion
[8] = AUC (0 to 6 hrs) in castrated pig plasma withdrawn from femoral vein at 0.8 mg/kg administered as intrajejunal dose by UPLC-tandem mass spectrometry; format: ADME, organism-based, Sus scrofa; parameters: time < 6 hr, dose 0.8 mg/kg; details: male; summary of the method: as §1
[9] = AUC (0 to 6 hrs) in castrated pig plasma withdrawn from portal vein at 0.8 mg/kg administered as intrajejunal dose 20 mins after ketoconazole administration by UPLC-tandem mass spectrometry; format: ADME, organism-based, Sus scrofa; parameters: time < 6 hr, dose 0.8 mg/kg; details: male; summary of the method: as §1
[10] = Cmax in castrated pig plasma withdrawn from femoral vein at 0.8 mg/kg administered as intrajejunal dose by UPLC-tandem mass spectrometry; format: ADME, organism-based, Sus scrofa; parameters: dose 0.8 mg/kg; details: male; summary of the method: as §1
[11] = Cmax in castrated pig plasma withdrawn from portal vein at 0.8 mg/kg administered as intrajejunal dose 20 mins after ketoconazole administration by UPLC-tandem mass spectrometry; format: ADME, organism-based, Sus scrofa; parameters: dose 0.8 mg/kg; details: male; summary of the method: as §1
[12] = Cmax in castrated pig plasma withdrawn from hepatic vein at 0.8 mg/kg administered as intrajejunal dose 20 mins after ketoconazole administration by UPLC-tandem mass spectrometry; format: ADME, organism-based, Sus scrofa; parameters: dose 0.8 mg/kg; details: male; summary of the method: as §1
[13] = Cmax in castrated pig plasma withdrawn from femoral vein at 0.8 mg/kg administered as intrajejunal dose 20 mins after ketoconazole administration by UPLC-tandem mass spectrometry; format: ADME, organism-based, Sus scrofa; parameters: dose 0.8 mg/kg; details: male; summary of the method: as §1
[14] = Tmax in castrated pig plasma withdrawn from femoral vein at 0.8 mg/kg administered as intrajejunal dose by UPLC-tandem mass spectrometry; format: ADME, organism-based, Sus scrofa; parameters: dose 0.8 mg/kg; details: male
Summary of the method: (§2)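 Portal, hepatic and femoral vein plasma sampled over 6 h and assayed by UPLC-MS/MS. Tmax read directly from the profiles. Terminal t1/2 calculated as ln2/λz by non- or compartmental analysis; values below LLOQ after Cmax excluded.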

[15] = Apparent biliary clearance in castrated pig at 0.8 mg/kg administered as intrajejunal dose 20 mins after ketoconazole administration by UPLC-tandem mass spectrometry; format: ADME, organism-based, Sus scrofa, Bile; parameters: dose 0.8 mg/kg; details: in vivo, other
[16] = AUC (0 to 6 hrs) in castrated pig bile at 0.8 mg/kg administered as intrajejunal dose by UPLC-tandem mass spectrometry; format: ADME, organism-based, Sus scrofa; parameters: time < 6 hr, dose 0.8 mg/kg; details: male
[17] = Ratio of AUC in bile to plasma withdrawn from portal vein in castrated pig at 0.2 mg/kg, iv by UPLC-tandem mass spectrometry; format: ADME, organism-based, Sus scrofa; parameters: dose 0.2 mg/kg, route intravenous; details: male, read-out: Ratio AUC
Summary of the method: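 Bile collected 0-6 h and weighed; portal and hepatic vein plasma sampled. Analytes quantified by UPLC-MS/MS (finasteride-d9 internal standard, SRM). Bile AUC divided by plasma AUC for each vein.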

[18] = Ratio of AUC in bile to plasma withdrawn from hepatic vein in castrated pig at 0.8 mg/kg administered as intrajejunal dose 20 mins after ketoconazole administration by UPLC-tandem mass spectrometry; format: ADME, organism-based, Sus scrofa; parameters: dose 0.8 mg/kg; details: male, read-out: Ratio AUC
Summary of the method: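 Bile collected 0-6 h and weighed; portal and hepatic vein plasma sampled. UPLC-MS/MS quantification against finasteride-d9 in SRM mode. Bile/plasma AUC ratio calculated per vein.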

[19] = Drug excretion in castrated pig urine assessed as fraction of the dose excreted at 0.8 mg/kg administered as intrajejunal dose measured during 6 hrs sampling by UPLC-tandem mass spectrometry; format: ADME, organism-based, Sus scrofa; parameters: dose 0.8 mg/kg; details: male, read-out: Drug excretion
[20] = Drug excretion in castrated pig urine assessed as fraction of the dose excreted at 0.2 mg/kg, iv measured during 6 hrs sampling by UPLC-tandem mass spectrometry; format: ADME, organism-based, Sus scrofa; parameters: dose 0.2 mg/kg, route intravenous; details: male, read-out: Drug excretion
[21] = Renal clearance in castrated pig at 0.8 mg/kg, administered as intrajejunal dose by UPLC-tandem mass spectrometry; format: ADME, organism-based, Sus scrofa, Kidney; parameters: dose 0.8 mg/kg; details: male, in vivo
Summary of the method: (§3)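 Urine collected 0-360 min into a closed bag, weighed and frozen at -20°C. […] Doses: iv 0.2 mg/kg bolus via central vein catheter (n=3), or ij 0.8 mg/kg alone or 20 min after ij ketoconazole 10 mg/kg (n=5). Renal clearance derived from the amount excreted in urine over 0-6 h.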

[22] = Renal clearance in castrated pig at 0.8 mg/kg, administered as intrajejunal dose 20 mins after ketoconazole administration by UPLC-tandem mass spectrometry; format: ADME, organism-based, Sus scrofa, Kidney; parameters: dose 0.8 mg/kg; details: male, in vivo; summary of the method: as §3
[23] = AUC (0 to 6 hrs) in castrated pig plasma withdrawn from portal vein at 0.8 mg/kg administered as intrajejunal dose by UPLC-tandem mass spectrometry; format: ADME, organism-based, Sus scrofa; parameters: time < 6 hr, dose 0.8 mg/kg; details: male; summary of the method: as §1
[24] = AUC (0 to 6 hrs) in castrated pig plasma withdrawn from hepatic vein at 0.8 mg/kg administered as intrajejunal dose by UPLC-tandem mass spectrometry; format: ADME, organism-based, Sus scrofa; parameters: time < 6 hr, dose 0.8 mg/kg; details: male; summary of the method: as §1
[25] = Oral absorption in human; format: ADME, organism-based; details: in vivo
[26] = Drug excretion in castrated pig urine assessed as omega-hydroxy finasteride metabolite formation by UPLC-tandem mass spectrometry; format: ADME, tissue-based, Sus scrofa
[27] = Terminal half life in castrated pig plasma withdrawn from hepatic vein at 0.8 mg/kg administered as intrajejunal dose by UPLC-tandem mass spectrometry; format: ADME, organism-based, Sus scrofa; parameters: dose 0.8 mg/kg; details: male, read-out: beta t1/2 (converted); summary of the method: as §2
[28] = Terminal half life in castrated pig plasma withdrawn from hepatic vein at 0.8 mg/kg administered as intrajejunal dose 20 mins after ketoconazole administration by UPLC-tandem mass spectrometry; format: ADME, organism-based, Sus scrofa; parameters: dose 0.8 mg/kg; details: male, read-out: beta t1/2 (converted); summary of the method: as §2
[29] = Terminal half life in castrated pig plasma withdrawn from femoral vein at 0.8 mg/kg administered as intrajejunal dose 20 mins after ketoconazole administration by UPLC-tandem mass spectrometry; format: ADME, organism-based, Sus scrofa; parameters: dose 0.8 mg/kg; details: male, read-out: beta t1/2 (converted); summary of the method: as §2
[30] = test system: Sus scrofa; experiment: Absorption rate constant in castrated pig plasma withdrawn from femoral vein at 0.8 mg/kg administered as intrajejunal dose by UPLC-tandem mass spectrometry; format: ADME, organism-based; parameters: dose 0.8 mg/kg; details: in vivo, other
[31] = test system: Sus scrofa; experiment: Absorption rate constant in castrated pig plasma withdrawn from portal vein at 0.8 mg/kg administered as intrajejunal dose 20 mins after ketoconazole administration by UPLC-tandem mass spectrometry; format: ADME, organism-based; parameters: dose 0.8 mg/kg; details: in vivo, other
[32] = test system: Sus scrofa; experiment: Absorption rate constant in castrated pig plasma withdrawn from femoral vein at 0.8 mg/kg administered as intrajejunal dose 20 mins after ketoconazole administration by UPLC-tandem mass spectrometry; format: ADME, organism-based; parameters: dose 0.8 mg/kg; details: in vivo, other
[33] = Biliary excretion in castrated pig assessed as unchanged drug level at 0.8 mg/kg administered as intrajejunal dose measured during 6 hrs sampling by UPLC-tandem mass spectrometry; format: ADME, organism-based, Sus scrofa, Bile; parameters: dose 0.8 mg/kg; details: in vivo, other

For `CC(C)(C)NC(=O)[C@H]1CC[C@H]2[C@@H]3CC[C@H]4NC(=O)C=C[C@]4(C)[C@H]3CC[C@]12C` [FINASTERIDE], the AUC(0-t) at 6 h [1] was 0.9 µM·h, the half-life [2] was 2.6 h and the half-life [3] was 3.1 h. It also gave a half-life [4] of 3.4 h, a CLH [5] of 25900 mL/day/kg and a dose excreted at 6 h [6] of 0.09%. For the same compound, the dose excreted at 6 h [7] was 0.19%, the AUC(0-t) at 6 h [8] was 1.7 µM·h and the AUC(0-t) at 6 h [9] was 6.3 µM·h. It also gave a Cmax [10] of 600 nM, a Cmax [11] of 3100 nM and a Cmax [12] of 1400 nM. The Cmax [13] was 1200 nM, the Tmax [14] was 0.9 h and the “CL(app)” value [15] was 14 mL/day/kg. The AUC(0-t) at 6 h [16] was 2.5 µM·h, the Kp [17] was 0.9 and the Kp at 20 min [18] was 6. For the same compound, the dose excreted at 6 h [19] was 0.02%, the dose excreted at 6 h [20] was 0.12% and the CL renal [21] was 7.2 mL/day/kg. It also gave a CL renal at 20 min [22] of 8.64 mL/day/kg, an AUC(0-t) at 6 h [23] of 2.9 µM·h and an AUC(0-t) at 6 h [24] of 1.6 µM·h. The Fa [25] was > 85%, the Drug excretion [26] was “metabolite_not_detected” and the half-life [27] was 1.7 h. The half-life [28] was 3.6 h, the half-life [29] was 4 h and the ka [30] was 6 h⁻¹. The ka [31] was 29 h⁻¹, the ka [32] was 3 h⁻¹ and the Ae [33] was 0.03 µmol.

Source: ChEMBL document CHEMBL3525971 (Drug Metab Dispos, 2011)
